From ChEMBL document CHEMBL4673191, “A scaffold hopping strategy to generate new aryl-2-amino pyrimidine MRSA biofilm inhibitors” (RSC Med Chem, 2021)
Active and inactive are the calls of the source. The calls are words filed in the database; no cut-off is given here.

What was measured:
Klebsiella pneumoniae [1] = assay: Antibacterial activity against Klebsiella pneumoniae B9 assessed as reduction in bacterial growth incubated for 16 hrs by broth microdilution assay; format: functional
In short: (§1)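 Bacteria grown 4–6 h in CAMHB, subcultured to 5 x 10⁵ CFU/mL in fresh CAMHB. Compound added from 100 mM DMSO stock, then 2-fold serial dilution in microtiter plate; untreated and media-only wells as controls. Stationary incubation at 37 °C for 16 h, then OD₆₀₀ read. MIC taken as lowest concentration giving 90% growth inhibition vs untreated. Duplicate, repeated at least twice.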

Acinetobacter baumannii [2] = assay: Potentiation of colistin-induced antibacterial activty against Acinetobacter baumannii ATCC 4106 assessed as colistin MIC at 60 uM incubated for 16 hrs by broth microdilution assay (reference value: 1024 microg/ml); format: functional
In short: (§2)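 Cultures grown 4–6 h in CAMHB, diluted to 5 x 10⁵ CFU/mL. Compound added to aliquots from 100 mM DMSO stock; one aliquot left undosed for colistin MIC alone. Colistin serially diluted 2-fold in the compound-dosed suspension; compound-alone wells kept. Stationary, 37 °C, 16 h, then OD₆₀₀. Colistin MIC = lowest concentration giving 90% growth inhibition vs untreated. Duplicate, at least twice.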

Staphylococcus aureus [3] = assay: Antibiofilm activity against preformed methicillin-resistant Staphylococcus aureus ATCC 43300 assessed as dispersion of biofilm at 100 uM incubated for 24 hrs by crystal violet staining based assay; format: functional, organism-based
In short: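 Overnight culture in TSB + 2.0% glucose subcultured to OD600 0.01 in TSBG; 100 µL per well of PVC plates, static 37 °C for 24 h to form biofilm. After washing, compound in medium added for a further 24 h at 37 °C; medium-only control. Washed, 0.1% crystal violet 30 min, ethanol-solubilized, OD540 with no-biofilm background subtracted. Duplicates, ≥2 repeats.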

Staphylococcus aureus [4] = assay: Inhibition of biofilm formation in methicillin-resistant Staphylococcus aureus ATCC 43300 at 200 uM incubated for 24 hrs by crystal violet staining based assay relative to control; format: functional
In short: (§3)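 Overnight culture subcultured to OD600 0.01 in TSB with 2.0% (w/v) glucose; compound diluted in this medium, 100 µL per well of PVC plates, static incubation 24 h at 37 °C. Wells washed with water, stained with 0.1% crystal violet 30 min at ambient temperature, stain solubilized in ethanol, OD540 read minus no-biofilm background. Duplicates, at least two separate repeats.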

Acinetobacter baumannii [5] = assay: Antibacterial activity against Acinetobacter baumannii ATCC 4106 assessed as reduction in bacterial growth incubated for 16 hrs by broth microdilution assay; format: functional; in short: as §1
Staphylococcus aureus [6] = assay: Inhibition of biofilm formation in methicillin-resistant Staphylococcus aureus ATCC 43300 incubated for 24 hrs by crystal violet staining based assay; format: functional, organism-based; conditions: ATCC 43300, 24 h; in short: as §3
Staphylococcus aureus [7] = assay: Antibacterial activity against methicillin-resistant Staphylococcus aureus ATCC 43300 assessed as inhibition of planktonic bacterial growth at IC50 incubated for 24 hrs by colony counter analysis; format: functional
In short: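 MRSA 43300 grown overnight in TSB with 2.0% glucose (TSBG), inoculated into fresh TSBG at OD600 0.01, compound added to 3 mL tube cultures; untreated control. Shaken at 37 °C; samples at 2, 4, 6, 8, 24 h serially diluted in TSBG, plated on nutrient agar, incubated overnight at 37 °C, colonies counted. Duplicates, at least two separate repeats.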

Staphylococcus aureus [8] = assay: Inhibition of biofilm formation in methicillin-resistant Staphylococcus aureus BAA-44 incubated for 24 hrs by crystal violet staining based assay; format: functional, organism-based; conditions: BAA-44, 24 h; in short: as §3
Klebsiella pneumoniae [9] = assay: Effect on lipid A substitution pattern of lipopolysaccharide in Klebsiella pneumoniae B9 by mass spectrometry; format: functional
Klebsiella pneumoniae [10] = assay: Potentiation of colistin-induced antibacterial activty against Klebsiella pneumoniae B9 assessed as fractional inhibitory concentration index incubated for 16 hrs in presence of colistin by checkerboard assay; format: functional
In short: (§4)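 Checkerboard in CAMHB inoculated with K. pneumoniae at 5 x 10⁵ CFU/mL. Compound serially diluted 2-fold down rows and colistin across columns, starting each at 2x top concentration; one row and one column give single-agent MICs.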

[11] = Hemolytic activity against sheep blood assessed as blood cell lysis at 200 uM incubated for 1 hr by UV-visible spectrophotometry; format: ADME, tissue-based, Ovis aries; conditions: sheep blood cells, read-out: Activity
In short: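 Defibrinated sheep blood centrifuged, washed and resuspended in PBS three times, then diluted 10-fold. Compound added from DMSO stock; 1% Triton X as 100% lysis and PBS as zero lysis. Shaken at 200 rpm, 37 °C, 1 h, then centrifuged. Supernatant diluted 40-fold in water and absorbance read at 540 nm.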

Klebsiella pneumoniae [12] = assay: Potentiation of colistin-induced antibacterial activty against Klebsiella pneumoniae A5 assessed as fractional inhibitory concentration index incubated for 16 hrs in presence of colistin by checkerboard assay; format: functional; in short: as §4
Staphylococcus aureus [13] = assay: Inhibition of biofilm formation in methicillin-resistant Staphylococcus aureus ATCC 6538 incubated for 24 hrs by crystal violet staining based assay; format: functional, organism-based; conditions: ATCC 6538, 24 h; in short: as §3
Klebsiella pneumoniae [14] = assay: Potentiation of colistin-induced antibacterial activty against Klebsiella pneumoniae B9 assessed as fold reduction in colistin MIC at 60 uM incubated for 16 hrs by broth microdilution assay; format: functional; in short: as §2
Klebsiella pneumoniae [15] = assay: Potentiation of colistin-induced antibacterial activity against Klebsiella pneumoniae B9 assessed as colistin MIC at 60 uM incubated for 16 hrs by broth microdilution assay (reference value: 512 ug/ml); format: functional; in short: as §2
Klebsiella pneumoniae [16] = assay: Potentiation of colistin-induced antibacterial activty against Klebsiella pneumoniae F2210219mcr-1 assessed as fractional inhibitory concentration index incubated for 16 hrs in presence of colistin by checkerboard assay; format: functional; in short: as §4
Staphylococcus aureus [17] = assay: Inhibition of biofilm formation in methicillin-resistant Staphylococcus aureus ATCC 33591 incubated for 24 hrs by crystal violet staining based assay; format: functional, organism-based; conditions: ATCC 33591, 24 h; in short: as §3

| SMILES | MIC (Klebsiella pneumoniae [1]) [µM] | MIC (Acinetobacter baumannii [2]) [µg/mL] | Activity (Staphylococcus aureus [3]) | inhibition at 200 µM (Staphylococcus aureus [4]) [%] | MIC (Acinetobacter baumannii [5]) [µM] | IC50 (Staphylococcus aureus [6]) [µM] | MIC (Staphylococcus aureus [7]) [µM] | IC50 (Staphylococcus aureus [8]) [µM] | Activity (Klebsiella pneumoniae [9]) | Activity (Staphylococcus aureus [7]) | fractional inhibitory concentration index (FICI) (Klebsiella pneumoniae [10]) | hemolysis at 1 h, 200 µM [11] [%] | fractional inhibitory concentration index (FICI) (Klebsiella pneumoniae [12]) | IC50 (Staphylococcus aureus [13]) [µM] | fold change (FC) (Klebsiella pneumoniae [14]) | MIC (Klebsiella pneumoniae [15]) [µg/mL] | fractional inhibitory concentration index (FICI) (Klebsiella pneumoniae [16]) | IC50 (Staphylococcus aureus [17]) [µM] |
| --- | --- | --- | --- | --- | --- | --- | --- | --- | --- | --- | --- | --- | --- | --- | --- | --- | --- | --- |
| Cl.Nc1nccc(-c2ccc(NC(=O)c3cc(Br)cc(Br)c3)cc2)n1 | ≥ 200 | > 64 | inactive | > 50 | ≥ 200 | > 50 | – | – | – | – | – | – | – | – | – | – | – | – |
| Cl.Nc1nccc(-c2ccc(NC(=O)c3cc(F)cc(F)c3)cc2)n1 | ≥ 200 | > 64 | inactive | > 50 | ≥ 200 | > 200 | – | – | – | – | – | – | – | – | – | – | – | – |
| Nc1nccc(-c2cccc(NC(=O)c3cc(Cl)cc(Br)c3)c2)n1 | – | – | – | – | – | 27.6 | > 200 | – | – | – | – | – | – | – | – | – | – | – |
| Cl.Nc1ncc(-c2cccc(NC(=O)c3cc(Br)cc(Br)c3)c2)cn1 | ≥ 200 | > 64 | inactive | > 50 | ≥ 200 | 43 | – | – | – | – | – | – | – | – | – | – | – | – |
| Cl.Nc1ncc(-c2ccc(NC(=O)c3cc(Cl)cc(Cl)c3)cc2)cn1 | ≥ 200 | > 64 | inactive | > 50 | ≥ 200 | > 200 | – | – | – | – | – | – | – | – | – | – | – | – |
| Cl.Nc1ncc(-c2cccc(NC(=O)c3cc(Cl)cc(Cl)c3)c2)cn1 | ≥ 200 | > 64 | inactive | > 50 | ≥ 200 | > 200 | – | – | – | – | – | – | – | – | – | – | – | – |
| Cl.Nc1ncc(-c2ccc(NC(=O)c3cc(Br)cc(Br)c3)cc2)cn1 | ≥ 200 | > 64 | inactive | > 50 | ≥ 200 | > 100 | – | – | – | – | – | – | – | – | – | – | – | – |
| Cl.Nc1nccc(-c2ccc(NC(=O)c3cc(Cl)cc(Cl)c3)cc2)n1 | ≥ 200 | > 64 | inactive | > 50 | ≥ 200 | 41 | – | – | – | – | – | – | – | – | – | – | – | – |
| CCCCCCCCCC(=O)NCCCc1cnc(N)nc1 | – | – | – | – | – | – | – | 72 | – | – | – | – | – | – | – | – | – | – |
| Cl.Nc1nccc(-c2ccccc2NC(=O)c2cc(F)cc(F)c2)n1 | ≥ 200 | > 64 | inactive | > 50 | ≥ 200 | > 200 | – | – | – | – | – | – | – | – | – | – | – | – |
| Cl.Nc1ncc(-c2ccc(NC(=O)c3cc(F)cc(F)c3)cc2)cn1 | ≥ 200 | > 64 | inactive | > 50 | ≥ 200 | > 200 | – | – | – | – | – | – | – | – | – | – | – | – |
| Cl.Nc1ncc(-c2ccccc2NC(=O)c2cc(Br)cc(Br)c2)cn1 | ≥ 200 | > 64 | inactive | > 50 | ≥ 200 | 69 | – | – | – | – | – | – | – | – | – | – | – | – |
| Cl.Nc1ncc(-c2cccc(NC(=O)c3cc(F)cc(F)c3)c2)cn1 | ≥ 200 | > 64 | inactive | > 50 | ≥ 200 | > 200 | – | – | – | – | – | – | – | – | – | – | – | – |
| Cl.Nc1ncc(-c2ccccc2NC(=O)c2cc(F)cc(F)c2)cn1 | ≥ 200 | > 64 | inactive | > 50 | ≥ 200 | > 200 | – | – | – | – | – | – | – | – | – | – | – | – |
| Cl.Nc1nccc(-c2ccccc2NC(=O)c2cc(Cl)cc(Cl)c2)n1 | ≥ 200 | > 64 | inactive | > 50 | ≥ 200 | > 50 | – | – | – | – | – | – | – | – | – | – | – | – |
| Cl.Nc1nccc(-c2ccccc2NC(=O)c2cc(Br)cc(Br)c2)n1 | ≥ 200 | > 64 | inactive | > 50 | ≥ 200 | > 200 | – | – | – | – | – | – | – | – | – | – | – | – |
| Cl.Nc1nccc(-c2cccc(NC(=O)c3cc(F)cc(F)c3)c2)n1 | ≥ 200 | > 64 | inactive | > 50 | ≥ 200 | > 200 | – | – | – | – | – | – | – | – | – | – | – | – |
| Cl.Nc1nccc(-c2cccc(NC(=O)c3cc(Br)cc(Br)c3)c2)n1 | ≥ 200 | > 64 | inactive | > 50 | ≥ 200 | 17.4 | – | 14.1 | inactive | inactive | <=0.09 | 3.4 | <=0.31 | 15.6 | 32 | 16 | <=0.19 | 20.2 |
| Cl.Nc1ncc(-c2ccccc2NC(=O)c2cc(Cl)cc(Cl)c2)cn1 | ≥ 200 | > 64 | inactive | > 50 | ≥ 200 | > 100 | – | – | – | – | – | – | – | – | – | – | – | – |
| Cl.Nc1nccc(-c2cccc(NC(=O)c3cc(Cl)cc(Cl)c3)c2)n1 | ≥ 200 | > 64 | inactive | > 50 | ≥ 200 | 26.4 | – | 29.5 | – | inactive | – | 5 | – | 24.9 | – | – | – | 26.6 |
